Data as given in ChEMBL document CHEMBL1156469 (2007).
The source made the active and inactive calls. The rule behind the calls is not given here.

Experiments:
[1] = system: Rattus norvegicus; assay: Increase in serum BMP2 levels in ovariectomized Wistar rat at 10 mg/kg, po after 10 weeks by ELISA relative to sham operated control; type: functional, organism-based; design: dose 10 mg/kg
Procedure, shortened: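 Ovariectomized rats given indicated doses or estrogen by oral feeding; serum BMP-2 by ELISA 10 weeks after surgery; compared with sham-operated group; n = 8/group, means ± S.D.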

[2] = system: Osteoblast; assay: Effect on tumor necrosis factor gene expression in rat primary osteoblast cells assessed as expression ratio of treated to untreated control by microarray analysis; type: functional
Procedure, shortened: (§1)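 GEArray Q series Mouse Osteogenesis cDNA array profiling osteogenic-differentiation genes in treated versus vehicle-treated primary osteoblasts.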

[3] = target: Alkaline phosphatase (Rattus norvegicus) (UniProt Q9JKS8); assay: Inhibition of induction of ALP activity in rat primary osteoblast cells at 1 uM after 48 hrs in presence of BMP2-specific neutralizing antibody; type: cell-based
[4] = system: MC3T3-E1; assay: Inhibition of antiapoptotic activity in mouse MC3T3-E1 cells at 1 uM after 48 hrs in presence of BMP2-specific neutralizing antibody; type: functional, cell-based
[5] = system: MC3T3-E1; assay: Reversal of increase in ER.DNA complex in mouse MC3T3-E1 cells transfected with dominant-negative mutant Src expression vector at 1 uM by RT-PCR; type: functional, cell-based
Procedure, shortened: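 BMP-2 promoter quantified by real-time PCR (45 cycles, 61 °C anneal), reported as IP-to-input Ct ratio. DN-Src by 3 μg vector, PP2 at 10 μM; ICI182780 and tamoxifen at indicated concentrations.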

[6] = target: T1, Estrogen receptor (Mus musculus) (UniProt P19785); assay: Reversal of increase in DNA-binding activity of ERalpha in nuclear extracts of mouse MC3T3-E1 cells by electrophoretic mobility shift assays in presence of short interfering ER alpha-RNA; type: cell-based
T1 sequence (whole entry): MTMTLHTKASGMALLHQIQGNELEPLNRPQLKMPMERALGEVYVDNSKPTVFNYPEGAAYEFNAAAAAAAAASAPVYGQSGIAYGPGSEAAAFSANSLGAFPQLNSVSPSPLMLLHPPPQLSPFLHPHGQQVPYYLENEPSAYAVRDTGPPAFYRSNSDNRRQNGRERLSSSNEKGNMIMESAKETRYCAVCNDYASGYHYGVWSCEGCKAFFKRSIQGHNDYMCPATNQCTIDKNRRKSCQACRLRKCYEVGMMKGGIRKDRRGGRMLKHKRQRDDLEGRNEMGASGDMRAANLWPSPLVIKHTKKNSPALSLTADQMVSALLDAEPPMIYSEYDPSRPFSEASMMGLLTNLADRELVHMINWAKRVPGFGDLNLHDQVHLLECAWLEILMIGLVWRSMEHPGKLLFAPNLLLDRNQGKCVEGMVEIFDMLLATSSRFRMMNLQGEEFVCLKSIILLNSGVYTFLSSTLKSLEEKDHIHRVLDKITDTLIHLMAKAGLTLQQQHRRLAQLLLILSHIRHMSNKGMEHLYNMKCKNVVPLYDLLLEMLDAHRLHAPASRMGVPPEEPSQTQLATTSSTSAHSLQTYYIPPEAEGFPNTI
Procedure, shortened: (§2)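 Nuclear extracts of MC3T3-E1 cells. ER-binding probe [α-32P]dCTP end-labeled, 20-min binding at room temperature, 5-fold unlabeled competitor where used. Complexes resolved on 5% nondenaturing PAGE in Tris-borate-EDTA pH 8.3, then autoradiography.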

[7] = target: T1, Estrogen receptor (Mus musculus); assay: Reversal of increase in DNA-binding activity of ERalpha in nuclear extracts of mouse MC3T3-E1 cells transfected with dominant-negative mutant Src expression vector by electrophoretic mobility shift assays; type: cell-based; procedure, shortened: as §2
[8] = target: T1, Estrogen receptor (Mus musculus); assay: Reversal of increase in DNA-binding activity of ERalpha in nuclear extracts of mouse MC3T3-E1 cells by electrophoretic mobility shift assays in presence of PP2; type: cell-based; procedure, shortened: as §2
[9] = Reversal of increase in BMP2 expression in mouse MC3T3-E1 cells expressing small interfering RNA for FOXA1 protein at 1 uM by Western blot; type: functional, cell-based
[10] = system: MDA-MB-231; assay: Reversal of induction of FOXO3a nuclear accumulation in human MDA-MB-231 cells transfected with constitutively activated Akt mutant; type: functional, cell-based
[11] = target: RAC-alpha serine/threonine-protein kinase (Homo sapiens) (UniProt P31749); assay: Enhancement of Akt inactivation in human MDA-MB-231 cells transfected with dominant negative Akt mutant; type: cell-based
Procedure, shortened: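 MDA-MB-231 cells transfected with vector, constitutively active Akt or dominant negative Akt, treated ± compound; analyzed by Western blotting and BMP-2 promoter luciferase activity.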

[12] = system: Osteoblast; assay: Increase in proliferation of rat primary osteoblast cells at 0.1 to 10 uM after 24 hr by flow cytometry; type: functional, cell-based
[13] = system: MG-63; assay: Increase in osteocalcin mRNA levels in human MG63 cells at 1 uM after 72 hrs by RT-PCR; type: functional, cell-based
Procedure, shortened: (§3)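 Cells treated with 1 μm for 72 h; osteocalcin and osteopontin mRNA by RT-PCR, 30 cycles (95/52/72 °C, 1 min each), ethidium bromide–stained agarose gels; repeated at least twice from at least two cDNA preparations.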

[14] = system: MC3T3-E1; assay: Increase in osteocalcin levels in mouse MC3T3-E1 cells at 1 uM after 72 hrs by ELISA; type: functional, cell-based
Procedure, shortened: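 Cells treated with 1 μm for 72 h; osteocalcin or osteopontin in culture medium by sandwich ELISA, HRP-streptavidin/TMB, 450 nm; percent change versus untreated control.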

[15] = system: MC3T3-E1; assay: Increase in osteopontin mRNA levels in mouse MC3T3-E1 cells at 1 uM after 72 hrs by RT-PCR; type: functional, cell-based; procedure, shortened: as §3
[16] = system: Osteoblast; assay: Increase in osteopontin mRNA levels in rat primary osteoblast cells at 1 uM after 72 hrs by RT-PCR; type: functional, cell-based; procedure, shortened: as §3
[17] = system: Osteoblast; assay: Inhibition of TNF-alpha-induced apoptosis in rat primary osteoblast cells after 24 hrs by flow cytometry; type: functional, cell-based
Procedure, shortened: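 Cells washed in PBS, held 30 min in 0.5% Triton X-100/PBS/0.05% RNase A, then propidium iodide (50 μg/ml) added and kept on ice 15–30 min. Apoptosis is the hypodiploid fraction below the G0/G1 peak, by flow cytometry. Run in triplicate and repeated on three occasions.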

[18] = system: Osteoblast; assay: Effect on fibroblast growth factor receptor 3 gene expression in rat primary osteoblast cells assessed as expression ratio of treated to untreated control by microarray analysis; type: functional
[19] = system: Osteoblast; assay: Increase in bone morphogenetic protein 2 gene expression in rat primary osteoblast cells assessed as expression ratio of treated to untreated control by microarray analysis; type: functional; procedure, shortened: as §1
[20] = system: Osteoblast; assay: Effect on runt related transcription factor 2 gene expression in rat primary osteoblast cells assessed as expression ratio of treated to untreated control by microarray analysis; type: functional
Procedure, shortened: (§4)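 Resveratrol-treated and vehicle-treated primary osteoblasts were profiled on a mouse osteogenesis-focused cDNA array (GEArray Q series) built to track gene expression during osteogenic differentiation. Each gene's signal in treated cells was expressed as a ratio to untreated control.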

[21] = system: Osteoblast; assay: Effect on procollagen 1 alpha 1 gene expression in rat primary osteoblast cells assessed as expression ratio of treated to untreated control by microarray analysis; type: functional; procedure, shortened: as §4

Sequence of Alkaline phosphatase (Rattus norvegicus) (Q9JKS8 as listed by the source): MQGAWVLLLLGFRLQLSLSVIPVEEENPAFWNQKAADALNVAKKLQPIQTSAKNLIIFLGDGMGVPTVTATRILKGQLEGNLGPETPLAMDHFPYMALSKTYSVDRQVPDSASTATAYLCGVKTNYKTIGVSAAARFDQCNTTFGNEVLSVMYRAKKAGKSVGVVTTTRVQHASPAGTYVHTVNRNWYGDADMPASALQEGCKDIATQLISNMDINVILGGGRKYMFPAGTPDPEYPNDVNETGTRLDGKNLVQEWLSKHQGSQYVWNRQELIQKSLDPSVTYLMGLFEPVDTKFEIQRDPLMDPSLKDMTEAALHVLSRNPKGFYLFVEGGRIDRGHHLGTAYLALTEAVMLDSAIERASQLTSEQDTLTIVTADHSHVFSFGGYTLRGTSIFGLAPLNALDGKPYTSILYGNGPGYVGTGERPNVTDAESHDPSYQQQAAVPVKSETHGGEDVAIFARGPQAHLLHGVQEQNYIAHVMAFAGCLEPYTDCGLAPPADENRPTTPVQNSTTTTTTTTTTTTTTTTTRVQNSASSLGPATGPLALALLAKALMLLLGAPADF
Sequence of RAC-alpha serine/threonine-protein kinase (Homo sapiens) (P31749 whole entry): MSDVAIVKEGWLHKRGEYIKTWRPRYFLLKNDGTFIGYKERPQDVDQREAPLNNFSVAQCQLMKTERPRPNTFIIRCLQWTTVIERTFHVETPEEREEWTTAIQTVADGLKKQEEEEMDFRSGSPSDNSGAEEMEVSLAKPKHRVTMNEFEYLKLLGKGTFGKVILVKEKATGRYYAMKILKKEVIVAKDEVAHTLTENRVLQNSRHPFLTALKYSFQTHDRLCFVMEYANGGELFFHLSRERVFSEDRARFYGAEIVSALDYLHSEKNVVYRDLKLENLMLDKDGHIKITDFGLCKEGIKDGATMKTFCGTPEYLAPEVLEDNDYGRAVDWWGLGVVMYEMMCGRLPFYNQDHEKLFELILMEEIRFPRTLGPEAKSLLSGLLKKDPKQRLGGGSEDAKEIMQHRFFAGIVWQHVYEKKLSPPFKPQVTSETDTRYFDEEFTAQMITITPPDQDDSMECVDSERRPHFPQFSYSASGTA

Structure (SMILES): Oc1ccc(/C=C/c2cc(O)cc(O)c2)cc1 [RESVERATROL]
- Activity [1]: Active
- Ratio [2]: 0.46
- Activity [3]: Active
- Activity [4]: Active
- Activity [5]: Active
- Activity [6]: Active
- Activity [7]: Active
- Activity [8]: Active
- Activity [9]: Active
- Activity [10]: Active
- Activity [11]: Active
- Activity [12]: Active
- Activity [13]: Active
- Activity [14]: Active
- Activity [15]: Active
- Activity [16]: Active
- Activity [17]: Active
- Ratio [18]: 0.9
- Ratio [19]: 12.75
- Ratio [20]: 3.26
- Ratio [21]: 9.67
